Laboratory results as given in ChEMBL document CHEMBL1152606, “Thienylhalomethylketones: Irreversible glycogen synthase kinase 3 inhibitors as useful pharmacological tools” (Bioorg Med Chem, 2009).
Active and inactive are the calls of the source. The rule behind the calls is not given here.

Legend:
[1] = target: T1, Alpha-2A adrenergic receptor (Rattus norvegicus) (UniProt P22909); test: Displacement of [3H]RX821002 from alpha2 adrenoceptor in rat cerebral cortex at 10 uM; assay type: tissue-based
T1 sequence (whole entry): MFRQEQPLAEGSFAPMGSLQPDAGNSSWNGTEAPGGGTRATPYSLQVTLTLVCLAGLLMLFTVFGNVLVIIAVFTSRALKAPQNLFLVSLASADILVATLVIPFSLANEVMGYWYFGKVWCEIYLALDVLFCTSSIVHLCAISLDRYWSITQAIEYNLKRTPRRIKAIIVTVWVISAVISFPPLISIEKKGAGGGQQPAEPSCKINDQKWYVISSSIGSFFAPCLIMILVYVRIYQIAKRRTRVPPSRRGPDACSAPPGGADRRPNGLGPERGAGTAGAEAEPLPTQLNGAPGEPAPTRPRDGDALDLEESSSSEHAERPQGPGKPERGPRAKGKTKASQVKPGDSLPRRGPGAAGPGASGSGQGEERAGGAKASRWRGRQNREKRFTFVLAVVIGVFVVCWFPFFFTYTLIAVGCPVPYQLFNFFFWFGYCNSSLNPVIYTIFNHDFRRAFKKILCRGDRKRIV
Summary of the method: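 Rat cerebral cortex source; [3H]RX 821002 ligand at 0.5 nM; yohimbine as reference compound; non-selective alpha-2 site.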

Rattus norvegicus [2] = species on record: Rattus norvegicus; test: Displacement of [3H]cystisine from alpha-BGTX sensitive nicotinic acetylcholine receptor in rat cerebral cortex; assay type: tissue-based; set-up: concentration or dose not given beside the values; conditions: concentration not given here
Rattus norvegicus [3] = species on record: Rattus norvegicus; test: Displacement of [3H]AMPA from AMPA receptor in rat cerebral cortex at 10 uM; assay type: tissue-based
[4] = target: Epidermal growth factor receptor (Homo sapiens) (UniProt P00533); test: Inhibition of EGFR in human A431 at 10 uM by liquid scintillation counting in presence of [33gammaP]ATP
Sequence of Epidermal growth factor receptor (Homo sapiens) (P00533 whole entry): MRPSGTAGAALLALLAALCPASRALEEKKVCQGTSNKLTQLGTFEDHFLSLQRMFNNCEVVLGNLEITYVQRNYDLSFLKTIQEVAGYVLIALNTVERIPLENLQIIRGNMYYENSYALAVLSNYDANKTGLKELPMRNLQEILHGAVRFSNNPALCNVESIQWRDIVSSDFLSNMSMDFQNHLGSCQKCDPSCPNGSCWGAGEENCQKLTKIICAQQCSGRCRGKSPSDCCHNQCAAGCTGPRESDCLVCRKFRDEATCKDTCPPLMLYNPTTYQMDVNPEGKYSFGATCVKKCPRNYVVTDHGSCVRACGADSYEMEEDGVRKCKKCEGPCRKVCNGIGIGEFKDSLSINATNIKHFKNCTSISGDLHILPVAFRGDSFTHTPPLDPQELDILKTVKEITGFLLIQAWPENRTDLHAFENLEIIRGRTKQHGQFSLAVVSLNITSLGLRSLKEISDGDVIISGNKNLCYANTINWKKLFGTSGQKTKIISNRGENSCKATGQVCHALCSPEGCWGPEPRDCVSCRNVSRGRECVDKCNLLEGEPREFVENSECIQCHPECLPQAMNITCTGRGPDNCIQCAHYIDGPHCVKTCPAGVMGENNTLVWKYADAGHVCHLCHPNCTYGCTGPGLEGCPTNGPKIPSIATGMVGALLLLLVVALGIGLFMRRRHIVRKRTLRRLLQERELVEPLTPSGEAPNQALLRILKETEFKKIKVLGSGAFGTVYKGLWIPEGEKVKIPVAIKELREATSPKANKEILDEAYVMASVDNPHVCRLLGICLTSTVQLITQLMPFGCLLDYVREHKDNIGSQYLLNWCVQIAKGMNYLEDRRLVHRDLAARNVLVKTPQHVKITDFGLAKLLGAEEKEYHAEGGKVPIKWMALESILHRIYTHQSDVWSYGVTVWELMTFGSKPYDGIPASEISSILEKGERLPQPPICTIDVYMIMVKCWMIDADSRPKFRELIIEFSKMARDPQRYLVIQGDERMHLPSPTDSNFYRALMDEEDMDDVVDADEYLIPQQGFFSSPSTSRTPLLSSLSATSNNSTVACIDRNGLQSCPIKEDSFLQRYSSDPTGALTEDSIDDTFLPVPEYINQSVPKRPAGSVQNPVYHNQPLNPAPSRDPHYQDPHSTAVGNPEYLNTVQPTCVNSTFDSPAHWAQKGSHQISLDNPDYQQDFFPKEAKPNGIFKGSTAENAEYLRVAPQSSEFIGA
Summary of the method: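 EGFR kinase from A-431 cells; substrate [γ33-P]ATP plus poly GAT (0.48 mg/mL); PD 153035 reference; product measured by liquid scintillation; compounds at 10 µM.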

[5] = target: Glutamate NMDA receptor (Rattus norvegicus) (UniProt P35439+Q00959+Q00960+Q00961+Q62645+Q8VHN2+Q9R1M7); test: Displacement of [3H]CGP39653 from NMDA receptor in rat cerebral cortex at 10 uM; assay type: tissue-based
Bos taurus = species on record: Bos taurus; test: Inhibition of bovine thymus p56LCK at 10 uM by liquid scintillation counting in presence of [33gammaP]ATP
Summary of the method: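 p56lck from bovine thymus; [γ33-P]ATP with polyGT (0.5 mg/mL) substrate; staurosporine reference; liquid scintillation read-out; compounds tested at 10 µM.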

[6] = target: D(3) dopamine receptor (Homo sapiens) (UniProt P35462); test: Displacement of [3H]spiperone from human recombinant dopamine D3 receptor expressed in CHO cells at 10 uM; assay type: cell-based
Sequence of D(3) dopamine receptor (Homo sapiens) (P35462 whole entry): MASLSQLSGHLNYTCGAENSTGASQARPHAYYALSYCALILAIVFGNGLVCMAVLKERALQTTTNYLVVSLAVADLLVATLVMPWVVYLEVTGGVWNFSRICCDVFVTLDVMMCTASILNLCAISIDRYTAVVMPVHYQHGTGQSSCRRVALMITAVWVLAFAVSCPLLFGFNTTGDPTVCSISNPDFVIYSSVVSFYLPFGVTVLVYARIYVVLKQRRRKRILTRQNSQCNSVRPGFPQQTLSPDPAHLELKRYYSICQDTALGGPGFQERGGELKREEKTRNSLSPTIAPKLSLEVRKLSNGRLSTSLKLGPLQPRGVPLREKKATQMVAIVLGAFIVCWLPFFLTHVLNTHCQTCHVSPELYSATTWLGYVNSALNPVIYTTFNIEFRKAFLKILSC
Summary of the method: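 Human recombinant D3 receptor from CHO cells; [3H]spiperone 0.3 nM as ligand; (+)-buctaclamol reference compound.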

Rattus norvegicus [7] = species on record: Rattus norvegicus; test: Inhibition of rat recombinant MAPK at 10 uM by liquid scintillation counting in presence of [33gammaP]ATP
Summary of the method: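 Rat recombinant ERK42 MAP kinase expressed in E. coli; [γ33-P]ATP with MBP (0.5 mg/mL); staurosporine reference; liquid scintillation read-out; 10 µM compound.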

[8] = target: D(2) dopamine receptor (Homo sapiens) (UniProt P14416); test: Displacement of [3H]spiperone from human recombinant dopamine D2 receptor expressed in CHO cells at 10 uM; assay type: cell-based
Sequence of D(2) dopamine receptor (Homo sapiens) (P14416 whole entry): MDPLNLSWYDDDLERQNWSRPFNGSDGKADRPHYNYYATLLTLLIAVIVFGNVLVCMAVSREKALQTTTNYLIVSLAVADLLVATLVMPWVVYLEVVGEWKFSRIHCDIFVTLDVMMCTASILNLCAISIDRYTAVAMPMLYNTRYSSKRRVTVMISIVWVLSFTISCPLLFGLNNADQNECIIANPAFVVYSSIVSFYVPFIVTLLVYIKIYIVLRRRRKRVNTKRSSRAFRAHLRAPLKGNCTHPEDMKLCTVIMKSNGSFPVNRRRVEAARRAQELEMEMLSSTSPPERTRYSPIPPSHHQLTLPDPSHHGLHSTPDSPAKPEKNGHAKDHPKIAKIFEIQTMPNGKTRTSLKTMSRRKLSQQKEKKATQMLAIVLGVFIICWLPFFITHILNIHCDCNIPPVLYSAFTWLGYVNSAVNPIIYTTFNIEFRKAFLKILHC
Summary of the method: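 Human recombinant D2 receptor expressed in CHO cells; [3H]spiperone ligand at 0.3 nM; (+)-buctaclamol as reference compound.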

[9] = Displacement of [3H]QNB from muscarinic receptor at 10 uM
[10] = test system: 5-HT (non-selective) serotonin receptor (Rattus norvegicus); test: Inhibition of [3H]serotonine binding to non-selective 5-HT serotoninergic receptor in rat cerebral cortex at 10 uM
[11] = target: Insulin receptor (Homo sapiens) (UniProt P06213); test: Inhibition of human recombinant IR at 10 uM by liquid scintillation counting in presence of [33gammaP]ATP
Sequence of Insulin receptor (Homo sapiens) (P06213 28-758 limits assumed): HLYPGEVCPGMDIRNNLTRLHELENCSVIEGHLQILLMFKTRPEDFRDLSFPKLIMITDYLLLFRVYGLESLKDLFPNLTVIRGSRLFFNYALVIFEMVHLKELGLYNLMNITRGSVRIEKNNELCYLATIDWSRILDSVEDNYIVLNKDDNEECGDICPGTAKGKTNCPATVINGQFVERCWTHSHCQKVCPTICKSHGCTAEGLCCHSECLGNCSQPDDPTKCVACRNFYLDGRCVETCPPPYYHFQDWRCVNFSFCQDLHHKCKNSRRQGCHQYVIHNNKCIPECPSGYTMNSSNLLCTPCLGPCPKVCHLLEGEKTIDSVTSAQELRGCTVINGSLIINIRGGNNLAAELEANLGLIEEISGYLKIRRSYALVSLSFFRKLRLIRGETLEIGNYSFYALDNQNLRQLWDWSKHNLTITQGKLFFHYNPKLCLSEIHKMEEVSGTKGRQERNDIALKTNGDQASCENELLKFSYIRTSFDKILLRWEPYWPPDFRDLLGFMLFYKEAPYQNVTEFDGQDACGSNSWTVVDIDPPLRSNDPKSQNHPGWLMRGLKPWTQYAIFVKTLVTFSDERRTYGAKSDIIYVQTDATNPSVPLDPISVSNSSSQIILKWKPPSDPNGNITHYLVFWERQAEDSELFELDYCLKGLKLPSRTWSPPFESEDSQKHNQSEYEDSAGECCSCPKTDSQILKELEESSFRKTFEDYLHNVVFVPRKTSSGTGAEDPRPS
Sequence of Insulin receptor (Homo sapiens) (P06213 763-1382 limits assumed): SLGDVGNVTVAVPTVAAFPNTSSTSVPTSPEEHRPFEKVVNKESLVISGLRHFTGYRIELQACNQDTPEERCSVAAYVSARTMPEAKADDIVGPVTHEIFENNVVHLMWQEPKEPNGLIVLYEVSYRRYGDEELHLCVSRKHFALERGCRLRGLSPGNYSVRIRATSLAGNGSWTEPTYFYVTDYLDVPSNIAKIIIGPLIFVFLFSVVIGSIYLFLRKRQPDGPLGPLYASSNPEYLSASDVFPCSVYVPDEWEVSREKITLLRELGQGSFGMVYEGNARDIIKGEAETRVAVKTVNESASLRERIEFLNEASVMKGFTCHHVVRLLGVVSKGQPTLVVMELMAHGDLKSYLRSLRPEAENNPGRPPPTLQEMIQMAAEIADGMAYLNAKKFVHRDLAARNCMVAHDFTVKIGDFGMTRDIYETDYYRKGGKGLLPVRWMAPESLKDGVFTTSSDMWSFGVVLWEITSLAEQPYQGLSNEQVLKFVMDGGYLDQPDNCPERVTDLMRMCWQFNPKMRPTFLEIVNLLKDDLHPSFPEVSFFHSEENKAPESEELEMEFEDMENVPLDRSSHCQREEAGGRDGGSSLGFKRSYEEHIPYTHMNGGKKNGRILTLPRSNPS
Summary of the method: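 Human recombinant insulin receptor kinase; [γ33-P]ATP plus poly GT (0.03 mg/mL); staurosporine reference; liquid scintillation detection; 10 µM compound.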

[12] = target: Tyrosine-protein kinase ABL1 (Mus musculus) (UniProt P00520); test: Inhibition of mouse recombinant Abl expressed in Escherichia coli at 10 uM by fluorescence polarization
[13] = target: Dual specificity mitogen-activated protein kinase kinase 1 (Oryctolagus cuniculus) (UniProt P29678); test: Inhibition of rabbit recombinant MEK1 expressed in Escherichia coli at 10 uM by liquid scintillation counting in presence of [33gammaP]ATP
Sequence of Dual specificity mitogen-activated protein kinase kinase 1 (Oryctolagus cuniculus) (P29678 whole entry): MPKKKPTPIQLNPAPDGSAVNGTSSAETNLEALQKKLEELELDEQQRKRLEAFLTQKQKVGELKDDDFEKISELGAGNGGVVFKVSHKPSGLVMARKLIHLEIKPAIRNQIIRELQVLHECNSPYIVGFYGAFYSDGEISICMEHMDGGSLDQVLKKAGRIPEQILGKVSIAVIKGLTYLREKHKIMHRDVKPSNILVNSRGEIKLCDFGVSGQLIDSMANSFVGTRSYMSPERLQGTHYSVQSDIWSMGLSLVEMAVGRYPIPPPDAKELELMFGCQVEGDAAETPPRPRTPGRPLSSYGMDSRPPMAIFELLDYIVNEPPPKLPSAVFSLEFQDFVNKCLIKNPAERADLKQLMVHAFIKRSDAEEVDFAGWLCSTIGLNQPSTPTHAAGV
Summary of the method: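 Rabbit recombinant MEK1 from E. coli; ATP plus unactivated MAP kinase (0.01 mg/mL) as substrate; staurosporine reference; liquid scintillation detection; 10 µM.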

Rattus norvegicus [14] = species on record: Rattus norvegicus; test: Displacement of [3H]cystisine from alpha-BGTX insensitive nicotinic acetylcholine receptor in rat cerebral cortex at 10 uM; assay type: tissue-based
Rattus norvegicus [15] = species on record: Rattus norvegicus; test: Inhibition of rat CAM2 at 10 uM by liquid scintillation counting in presence of [33gammaP]ATP
Summary of the method: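 CaM kinase II from rat brain; [γ33-P]ATP plus autocamtide-2 (5 µM); staurosporine reference; labelled autocamtide-2 counted by liquid scintillation; compounds at 10 µM.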

[16] = target: Glycogen synthase kinase-3 beta (Homo sapiens, UniProt P49841); test: Inhibition of GSK3-beta by liquid scintillation counting
Sequence of Glycogen synthase kinase-3 beta (P49841 whole entry): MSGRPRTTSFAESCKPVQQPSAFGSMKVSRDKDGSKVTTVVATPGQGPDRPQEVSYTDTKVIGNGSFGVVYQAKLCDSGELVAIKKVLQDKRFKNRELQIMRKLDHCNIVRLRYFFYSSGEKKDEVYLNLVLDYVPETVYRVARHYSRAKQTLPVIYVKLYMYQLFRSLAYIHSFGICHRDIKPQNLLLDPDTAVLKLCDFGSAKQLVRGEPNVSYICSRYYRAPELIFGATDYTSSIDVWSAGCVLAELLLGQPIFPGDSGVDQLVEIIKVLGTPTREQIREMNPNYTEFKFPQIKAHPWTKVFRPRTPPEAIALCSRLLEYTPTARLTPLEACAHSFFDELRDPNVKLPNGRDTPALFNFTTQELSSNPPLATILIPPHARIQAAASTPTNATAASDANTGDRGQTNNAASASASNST
Summary of the method: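 GSK-3β enzyme incubated with test compound at various concentrations, GS-1 peptide substrate (15 mM as printed), 15 μM ATP plus 0.2 μCi [γ-32P]ATP, in 50 mM Tris pH 7.5, 10 mM MgCl2, 1 mM EGTA, 1 mM EDTA; 20 min at 37 °C. Aliquots spotted on P81 phosphocellulose, washed in 1% phosphoric acid, counted by liquid scintillation.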

[17] = target: Proto-oncogene tyrosine-protein kinase Src (Homo sapiens) (UniProt P12931); test: Inhibition of Src at 10 uM
Sequence of Proto-oncogene tyrosine-protein kinase Src (Homo sapiens) (P12931 2-536 limits assumed): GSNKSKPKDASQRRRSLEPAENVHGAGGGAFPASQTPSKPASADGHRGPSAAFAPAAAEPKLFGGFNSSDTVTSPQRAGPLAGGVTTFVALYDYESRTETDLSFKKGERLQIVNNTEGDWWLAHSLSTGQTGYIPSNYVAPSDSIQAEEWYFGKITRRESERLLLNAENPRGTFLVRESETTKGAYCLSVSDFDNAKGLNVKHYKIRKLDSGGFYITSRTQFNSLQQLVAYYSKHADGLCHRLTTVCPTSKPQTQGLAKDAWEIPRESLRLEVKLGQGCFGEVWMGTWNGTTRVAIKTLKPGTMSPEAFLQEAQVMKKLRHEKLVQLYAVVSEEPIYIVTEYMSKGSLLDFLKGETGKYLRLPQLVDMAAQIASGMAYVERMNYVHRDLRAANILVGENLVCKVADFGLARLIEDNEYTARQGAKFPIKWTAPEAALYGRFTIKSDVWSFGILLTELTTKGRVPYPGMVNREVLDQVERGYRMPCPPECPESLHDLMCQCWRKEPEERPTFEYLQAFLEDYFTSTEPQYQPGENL

[18] = target: Glycogen synthase kinase-3 beta (Mus musculus) (UniProt Q9WV60); test: Inhibition of GSK-3-beta-mediated tau phosphorylation in mouse granule cerebellar neurons cells after 16 hrs by Western blot
Sequence of Glycogen synthase kinase-3 beta (Mus musculus) (Q9WV60 whole entry, looked up): as the sequence (P49841 whole entry) above, with T390P, T392A, A400T, T402A counted along it
Summary of the method: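 Cerebellar granule neurons from P6 mice, plated on poly-L-lysine and grown 48 h in serum-free neurobasal/B-27 with 12.5 mM KCl; compounds 0.5–25 µM; LiCl 10 mM positive control with excess myo-inositol; lysates blotted with PHF-1 and Tau-1, normalised to β-actin, densitometry; mean of three experiments, control = 100 r.u.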

`O=C(CBr)c1cc(Br)c(Br)s1` showed an inhibition [1] of under 10%, an inhibition (Rattus norvegicus [2]) of under 10% and an inhibition (Rattus norvegicus [3]) of under 10%. It also gave an inhibition [4] of under 10%, an inhibition [5] of under 10% and an inhibition (Bos taurus) of under 10%. It also gave an inhibition [6] of under 10%, an inhibition (Rattus norvegicus [7]) of under 10% and an inhibition [8] of under 10%. It also gave an inhibition [9] of under 10%, an inhibition [10] of under 10% and an inhibition [11] of 12%. It also gave an inhibition [12] of under 10%, an inhibition [13] of under 10% and an inhibition (Rattus norvegicus [14]) of under 10%. For the same compound, the inhibition (Rattus norvegicus [15]) was under 10%, the IC50 [16] was 1 µM and the inhibition [17] was 76%.

`O=C(Nn1c2ccccc2c2ccccc21)c1ccccc1` showed an IC50 [16] of over 100 µM.

With `CC(N)Cc1cc(Cl)cs1` (configuration not stated) the IC50 [16] was over 100 µM.

With `O=C(CCl)c1cscc1Cl` the inhibition [1] was under 10%, the inhibition (Rattus norvegicus [2]) was under 10% and the inhibition (Rattus norvegicus [3]) was under 10%. The inhibition [4] was under 10%, the inhibition [5] was 16% and the inhibition (Bos taurus) was 31%. The inhibition [6] was under 10%, the inhibition (Rattus norvegicus [7]) was under 10% and the inhibition [8] was 13%. The inhibition [9] was under 10%, the inhibition [10] was under 10% and the inhibition [11] was under 10%. It also gave an inhibition [12] of under 10%, an inhibition [13] of under 10% and an inhibition (Rattus norvegicus [14]) of under 10%. For the same compound, the inhibition (Rattus norvegicus [15]) was under 10%, the Activity [18] was “Active” and the inhibition [17] was 24%.

With `c1ccc(-c2nc(-c3ccccc3)n(-c3ccccc3)n2)cc1` the IC50 [16] was over 100 µM.

`O=Cc1cccs1` [2-THIOPHENENECARBOXALDEHYDE] gave an IC50 [16] of over 100 µM.

For `N=C(c1ccccc1Cl)c1ccccc1N(NC(=O)c1ccccc1)c1ccccc1`, the IC50 [16] was over 100 µM.

With `O=C(CBr)c1scc(Br)c1Br` the inhibition [1] was under 10%, the inhibition (Rattus norvegicus [2]) was under 10% and the inhibition (Rattus norvegicus [3]) was under 10%. For the same compound, the inhibition [4] was 17%, the inhibition [5] was under 10% and the inhibition (Bos taurus) was under 10%. It also gave an inhibition [6] of under 10%, an inhibition (Rattus norvegicus [7]) of under 10% and an inhibition [8] of under 10%. It also gave an inhibition [9] of under 10%, an inhibition [10] of under 10% and an inhibition [11] of under 10%. For the same compound, the inhibition [12] was under 10%, the inhibition [13] was under 10% and the inhibition (Rattus norvegicus [14]) was 22%. The inhibition (Rattus norvegicus [15]) was under 10%, the IC50 [16] was 1 µM and the inhibition [17] was 66%.

Compound `OC(CCl)c1sc(Br)c(Br)c1Br` (configuration not stated) has an IC50 [16] of 75 µM.

Work on `Cc1sc(C(=O)CCl)cc1C(=O)CCl` yielded an inhibition [1] of under 10%, an inhibition (Rattus norvegicus [2]) of under 10% and an inhibition (Rattus norvegicus [3]) of under 10%. The inhibition [4] was 25%, the inhibition [5] was under 10% and the inhibition (Bos taurus) was 17%. It also gave an inhibition [6] of under 10%, an inhibition (Rattus norvegicus [7]) of under 10% and an inhibition [8] of under 10%. It also gave an inhibition [9] of under 10%, an inhibition [10] of under 10% and an inhibition [11] of 12%. It also gave an inhibition [12] of under 10%, an inhibition [13] of under 10% and an inhibition (Rattus norvegicus [14]) of under 10%. It also gave an inhibition (Rattus norvegicus [15]) of under 10% and an inhibition [17] of 54%.

`CCSC1=NC(c2ccccc2)=NN(c2ccccc2)c2ccccc21` showed an IC50 [16] of over 100 µM.

Work on `COc1cc2c(cc1OC)C(=O)CC2` yielded an IC50 [16] of over 100 µM.

`O=Nn1c2ccccc2c2cc(Cl)ccc21` gave an IC50 [16] of over 100 µM.

`O=C(CBr)c1ccc(Br)s1` showed an IC50 [16] of 1 µM.

In the case of `CCOC(=O)c1sc(C)c(C)c1O`, the IC50 [16] is reported as over 100 µM.
